Key:
Type in all cases: cell-based
ScGT1 = assay: Antiprion activity against scrapie prion protein replication in mouse ScGT1 cells assessed as inhibition of formation of PrPSc from PrPc after 5 days by western-blot analysis; design: concentration or dose not given beside the values; conditions: dose or concentration not given here
How it was run: (§1)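 ScGT1 cells in DMEM + 10% FBS, split 1:10 into Petri dishes and grown 2 days at 37 °C, 5% CO₂. Compounds added at non-toxic concentrations from 0.1 nM upward and left 5 days. Proteins then extracted, quantified, digested with proteinase K and Western-blotted. Densitometry of PK-resistant PrP gives percent remaining vs untreated cells; EC₅₀ taken as the concentration for half-maximal inhibition.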

[1] = Cytotoxicity against mouse ScGT1 cells at 1 uM after 5 days by calcein-AM staining; conditions: scgt1, 120 h
How it was run: (§2)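 ScGT1 cells in DMEM + 10% FBS, plated at 25000 cells per well. Compounds dissolved in 100% DMSO and diluted in PBS, then added at 1 nM–10 μM for 5 days at 37 °C, 5% CO₂. Viability read by Calcein-AM fluorescence on a plate reader as percent viable cells vs untreated control; LC₅₀ taken as the 50% lethal concentration.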

[2] = Antiprion activity against scrapie prion protein replication in mouse ScGT1 cells assessed as inhibition of formation of PrPSc from PrPc […] after 5 days by western-blot analysis; conditions: ScGT1, 120 h; how it was run: as §1
[3] = Cytotoxicity against mouse ScGT1 cells at after 5 days by calcein-AM staining; conditions: read-out: LC50; how it was run: as §2

Row | Compound | inhibition (ScGT1) [%] | Activity [1] [%] | EC50 [2] [nM] | CC50 at 120 h [3] [nM]
1 | COC(=O)[C@H](C)NC1=C(Br)C(=O)C(N[C@@H](Cc2c[nH]c3ccccc23)C(=O)OC)=C(Br)C1=O | 0.43 | 65.9 |  | 
2 | COC(=O)[C@H](C)NC1=C(Br)C(=O)C(N[C@@H](CCSC)C(=O)OC)=C(Br)C1=O | 11.4 | 96.1 |  | 
3 | COC(=O)[C@H](C)NC1=C(Br)C(=O)C(N[C@@H](CCCCNC(=O)OC(C)(C)C)C(=O)OC)=C(Br)C1=O |  | 52.3 |  | 
4 | COC(=O)[C@H](C)NC1=C(Cl)C(=O)C(N[C@@H](Cc2ccccc2)C(=O)OC)=C(Cl)C1=O | 73.2 | 68.4 | 870 | 2400
5 | COC(=O)[C@H](C)NC1=C(Br)C(=O)C(N[C@@H](CCCNC(=N)N[N+](=O)[O-])C(=O)OC)=C(Br)C1=O | 0.31 | 74.1 |  | 
6 | CC[C@H](C)[C@@H](NC1=C(Br)C(=O)C(N[C@@H](C)C(=O)OC)=C(Br)C1=O)C(=O)OC | 28.1 | 91.3 |  | 
7 | COC(=O)[C@H](C)NC1=C(Br)C(=O)C(N[C@@H](Cc2ccccc2)C(=O)OC)=C(Br)C1=O | 18.1 | 80.2 | 3600 | 
8 | COC(=O)[C@H](C)NC1=C(Br)C(=O)C(N[C@@H](C)C(=O)OC)=C(Br)C1=O | 0.29 | 91.2 |  | 
9 | CC[C@H](C)[C@@H](NC1=C(Cl)C(=O)C(N[C@@H](C)C(=O)OC)=C(Cl)C1=O)C(=O)OC | 6.6 | 88.2 |  | 
10 | COC(=O)[C@H](C)NC1=C(Cl)C(=O)C(N[C@@H](C)C(=O)OC)=C(Cl)C1=O | 0.36 | 71.6 |  | 
11 | COC(=O)[C@H](C)NC1=C(Cl)C(=O)C(N[C@@H](CCCNC(=N)N[N+](=O)[O-])C(=O)OC)=C(Cl)C1=O | 0.23 | 81.4 |  | 
12 | COC(=O)[C@H](C)NC1=C(Cl)C(=O)C(N[C@@H](Cc2c[nH]c3ccccc23)C(=O)OC)=C(Cl)C1=O | 0.25 | 96 | 7700 | 
13 | COC(=O)[C@H](C)NC1=C(Cl)C(=O)C(N[C@@H](CCSC)C(=O)OC)=C(Cl)C1=O | 4.8 | 95.5 |  | 
14 | COC(=O)[C@H](C)NC1=C(Cl)C(=O)C(N[C@@H](CCCCNC(=O)OC(C)(C)C)C(=O)OC)=C(Cl)C1=O |  | 40.7 |  | 
